The results in this text go back to ChEMBL document CHEMBL1123879, “Synthesis and antiarrhythmic activity of novel 3-alkyl-1-[omega-[4-[(alkylsulfonyl)amino]phenyl]-omega- hydroxyalkyl]-1H-imidazolium salts and related compounds” (J Med Chem, 1987).

For assay [1], the system named is Canis familiaris. Briefly: In vivo intraduodenal activity in mongrel dogs was assessed by percent change in blood pressure at active dose of 30 mg/kg, administered intradermally. In kind it is functional, Canis lupus familiaris, Artery. The conditions noted are these: in the assay text read “intraduodenally” for “intradermally”. Summed up: (§1)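 Healthy dogs (8–20 kg) of either sex, pentobarbital 30 mg/kg iv, ventilated, temperature held at 36 ± 0.5 °C. Compound given intraduodenally as suspension in 0.5% tragacanth. HR, BP and FRP measured at 45 min postdose; second dose if FRP/conduction change below 12%. Active dose means FRP change ≥ 12%; HR and BP given as % change, mean ± SEM.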

For assay [2], the species on record is Canis familiaris. Briefly: Maximum observed change in FRP from control was determined in isolated canine ventricular muscle fibers at a concentration of 100 uM. In kind it is functional, Canis lupus familiaris, Muscle tissue. The gist of the method:
(§2)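 Canine right ventricular papillary muscle strips superfused with O2/CO2-gassed saline at 36 ± 0.5 °C. Bipolar electrogram recording. Stimulated at 4× diastolic threshold (2 ms pulses), equilibrated 60 min. FRP measured at 1000 ms cycle length by S2 after every tenth S1 at shortening intervals. Cumulative concentrations; one compound per strip, with vehicle controls. Readout is concentration giving a 20% FRP change, or maximal change; log mean with 90% CI when n > 2.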

The species entered for assay [3] is Canis familiaris. Briefly: Concentration that causes 20% increase in ADP95 (action potential duration at 95% repolarization) was determined on isolated canine cardiac Purkinje fibers (0.01-10 uM concentration range). It is filed as functional, Canis lupus familiaris, Purkinje fiber. Summed up: (§3)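 Canine cardiac Purkinje fibres in gassed physiological saline (95% O2–5% CO2, pH 7.35–7.40) at 36 ± 0.5 °C. Paced at 1.0 Hz with 2 ms pulses at twice diastolic threshold. Intracellular microelectrode recording after up to 1 h of stabilisation; 30 min exposure per concentration; one compound per fibre, with vehicle controls. Readout is concentration giving a 20% change in APD95, or maximal APD95 change; log mean with 90% CI when n > 2.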

The test system of assay [4] is Canis familiaris. As to the kind of experiment: In vivo intraduodenal activity in mongrel dogs was assessed by percent change in heart rate at active dose of 30 mg/kg, administered intradermally. In kind it is functional, Canis lupus familiaris. The conditions noted are these: in the assay text read “intraduodenally” for “intradermally”. Summed up: as §1
Assay [5] is filed under the species Canis familiaris. Briefly: Concentration that causes 20% increase in functional refractory period (FRP) was determined on isolated canine ventricular muscle fibers; NR = never reached. The note with it: Canis lupus familiaris; Muscle tissue. The gist of the method: as §2
Assay [6] is filed under the species Canis familiaris. Briefly: Maximum observed change in ADP95 from control value was determined in isolated canine cardiac uM. It is filed as functional, Canis lupus familiaris. The gist of the method:
as §3

In assay [7] the test system is Canis familiaris. Briefly: In vivo antiarrhythmic efficacy in a programmed electrical stimulation (PES) model of mongrel dogs reported as number of animals effective at dose range of 0.3-30 mg/kg. In kind it is functional, Canis lupus familiaris, Heart. The gist of the method: (§4)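 Mongrel dogs (8–17 kg) with two-stage LAD occlusion 24 h earlier, anesthetized with thiopental 15 mg/kg and ventilated; open chest. PES induces SVT/VF; two control arrhythmias 30 min apart. Compound given as 10-min iv infusion, PES repeated 20 min later, dose escalated while still inducible; noninducibility counts as effective. HR and BP reported as % change at effective dose, mean ± SEM.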

Assay [8] is filed under the species Canis familiaris. As to the kind of experiment: Maximum observed change in FRP from control was determined in isolated canine ventricular muscle fibers at a concentration of 10 uM. In kind it is functional, Canis lupus familiaris, Muscle tissue. Summed up:
as §2

Assay [9] concerns Canis familiaris. Briefly: In vivo intraduodenal activity in mongrel dogs was assessed by % change in blood pressure (10 mg/kg administered intradermally). The note with it: in the assay text read “intraduodenally” for “intradermally”. It is filed as functional, Canis lupus familiaris, Artery. The gist of the method: as §1
For assay [10], the species on record is Canis familiaris. Briefly: Maximum observed change in FRP from control was determined on isolated canine ventricular muscle fibers at a concentration of 100 uM. It is filed as functional, Canis lupus familiaris, Muscle tissue. Summed up: as §2
The test system of assay [11] is Canis familiaris. Briefly: In vivo intraduodenal activity in mongrel dogs was assessed by % change in heart rate (10 mg/kg administered intradermally). It is filed as functional, Canis lupus familiaris. The conditions noted are these: in the assay text read “intraduodenally” for “intradermally”. The gist of the method:
as §1

Assay [12] is filed under the species Canis familiaris. Briefly: (§5) Concentration that causes 20% increase in functional refractory period (FRP) was determined on isolated canine ventricular muscle fibers. Details: species or system Canis lupus familiaris, Muscle tissue. The gist of the method: as §2
The species named for assay [13] is Canis familiaris. As to the kind of experiment: Concentration that causes 20% increase in ADP95 (action potential duration at 95% repolarization) was determined on isolated canine cardiac Purkinje fibers. It is filed as functional, Canis lupus familiaris, Purkinje fiber. The gist of the method:
as §3

The test system of assay [14] is Canis familiaris. As to the kind of experiment: In vivo antiarrhythmic efficacy in a programmed electrical stimulation (PES) model of mongrel dogs expressed as minimum effect dose (iv) at iv dose range of 0.3-10 mg/kg. In kind it is functional, Canis lupus familiaris, Heart. The gist of the method: as §4
Assay [15] relates to Canis familiaris. As to the kind of experiment: In vivo antiarrhythmic efficacy in a programmed electrical stimulation (PES) model of mongrel dogs expressed as percent change in blood pressure at iv dose range of 0.3-10 mg/kg. It is filed as functional, Canis lupus familiaris. Summed up: as §4
For assay [16], the target named is Adrenergic receptor beta (Canis familiaris). Briefly: Concentration effective against displacing [3H]dihydroalprenolol from beta adrenergic receptor from canine ventricular tissue.
Assay [17] has as its system Canis familiaris. Briefly: In vivo antiarrhythmic efficacy in a programmed electrical stimulation (PES) model of mongrel dogs reported as number of animals effective at dose range of 0.3-10 mg/kg. In kind it is functional, Canis lupus familiaris, Heart. The gist of the method: as §4
The test system of assay [18] is Canis familiaris. Briefly: In vivo antiarrhythmic efficacy in a programmed electrical stimulation (PES) model of mongrel dogs expressed as percent change in heart rate at iv dose range of 0.3-10 mg/kg. It is filed as functional, Canis lupus familiaris. Summed up: as §4
Assay [19] has as its system Canis familiaris. Briefly: In vivo antiarrhythmic efficacy in a programmed electrical stimulation (PES) model of mongrel dogs expressed as percent change in blood pressure at iv dose range of 0.1-10 mg/kg. It is filed as functional, Canis lupus familiaris. The gist of the method:
as §4

For assay [20], the system named is Canis familiaris. As to the kind of experiment: In vivo antiarrhythmic efficacy in a programmed electrical stimulation (PES) model of mongrel dogs expressed as percent change in heart rate at iv dose range of 0.1-10 mg/kg. In kind it is functional, Canis lupus familiaris. The gist of the method: as §4
Assay [21] is filed under the species Canis familiaris. Described as §5. The note with it: Canis lupus familiaris; Muscle tissue. The gist of the method: as §2
Assay [22] concerns Canis familiaris. Briefly: In vivo antiarrhythmic efficacy in a programmed electrical stimulation (PES) model of mongrel dogs expressed as minimum effect dose (iv) at iv dose range of 0.1-10 mg/kg. It is filed as functional, Canis lupus familiaris, Heart. Summed up:
as §4

The species entered for assay [23] is Canis familiaris. As to the kind of experiment: Concentration that causes 20% increase in ADP95 (action potential duration at 95% repolarization) was determined on isolated canine cardiac Purkinje fibers at a dose range of 0.01-10 uM. In kind it is functional, Canis lupus familiaris, Purkinje fiber. Summed up: as §3
The test system of assay [24] is Canis familiaris. As to the kind of experiment: In vivo antiarrhythmic efficacy in a programmed electrical stimulation (PES) model of mongrel dogs reported as number of animals effective at dose range of 0.1-10 mg/kg. In kind it is functional, Canis lupus familiaris, Heart. Summed up: as §4

A word on the IC50: it is the midpoint of a concentration-inhibition curve.

For the molecule `C[n+]1ccn(CC(=O)c2ccc(NS(C)(=O)=O)cc2)c1.[Cl-]`, the Blood pressure in the assay on Canis familiaris [1] is listed as 3%. Besides, the “Max delta FRP” value in the assay listed under Canis familiaris [2] is given as 15%. Also, the Activity is 2.3 µM in the assay filed under Canis familiaris [3] and “Not recorded” in the assay listed under Canis familiaris [5]. Moreover, the Heart rate with Canis familiaris [4] is -19%. Moreover, the “Max delta APD95” value in the assay filed under Canis familiaris [6] was 38%. In the assay with Canis familiaris [7], this molecule returned a No. effective of 0.
Regarding `Cc1n(CC(O)c2ccc(NS(C)(=O)=O)cc2)cc[n+]1C.[Cl-]` (stereo unspecified), the results for the “Max delta FRP” value in the assay filed under Canis familiaris [8] and in the assay listed under Canis familiaris [10] were 44% and 56%, respectively. In the assay on Canis familiaris [9], the Blood pressure was determined as 3%. For the same molecule, in the assay with Canis familiaris [11], the Heart rate was -20%. Moreover, the “Max delta APD95” value in the assay filed under Canis familiaris [6] stood at 51%. Also, the Activity was determined as 0.2 µM in the assay filed under Canis familiaris [12] and 0.8 µM in the assay filed under Canis familiaris [13]. In the assay on Canis familiaris [7], this molecule yielded a No. effective of 0.
Consider `C[n+]1ccn(CC(O)c2ccc(NS(C)(=O)=O)cc2)c1.[Cl-]` (stereo unspecified), for which the “Max delta FRP” value in the assay listed under Canis familiaris [2] came out at 31%. Further, the Blood pressure is 5% with Canis familiaris [9] and 0% in the assay on Canis familiaris [15]. In the assay with Canis familiaris [14], this molecule showed a Min effective dose of 6.5. The half-maximal inhibitory concentration (IC50) in assay [16] came to 2350 µM. The No. effective in the assay with Canis familiaris [17] was found to be 2. For the same molecule, the Heart rate was -10% in the assay on Canis familiaris [11] and -23% in the assay with Canis familiaris [18]. Besides, the “Max delta APD95” value in the assay filed under Canis familiaris [6] turned out to be 50%. The Activity was found to be 5.9 µM in the assay filed under Canis familiaris [12] and 1.6 µM in the assay filed under Canis familiaris [13].
In the case of `CCCCCCC[N+](CC)(CC)CCCCc1ccc(Cl)cc1.O=P([O-])(O)O` [CLOFILIUM PHOSPHATE], the Blood pressure with Canis familiaris [19] is given as 2%; with Canis familiaris [9] it was -4%. Further, the “Max delta FRP” value in the assay listed under Canis familiaris [2] is 7%. In addition, the Heart rate in the assay with Canis familiaris [20] was -12%; in the assay with Canis familiaris [11], -18%. Also, the results for the Activity result in the assay filed under Canis familiaris [21] and in the assay filed under Canis familiaris [23] were “Not recorded” and 0.26 µM, respectively. For the same molecule, in the assay with Canis familiaris [22], the Min effective dose turned out to be 0.63. Also, the “Max delta APD95” value in the assay filed under Canis familiaris [6] is on record as 39%. Besides, in the assay with Canis familiaris [24], the No. effective is listed as 7.
